Data: ChEMBL document CHEMBL3792321, “Potentiation of Francisella Resistance to Conventional Antibiotics through Small Molecule Adjuvants” (Medchemcomm, 2016)
In brackets after ≈: the same amount, converted by molar mass. Activity calls are given as the source filed them. The calls are words filed in the database; no cut-off is given here.

Experiments:
[1] = Effect on growth of Francisella philomiragia ATCC 25015 after 48 hrs
How it was run: (§1)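 Cultures grown 24 h were diluted to 5 × 10^5 CFU/mL in CAMHB with 2% IsoVitaleX (F. philomiragia) or TSB-C (F. novicida). Compound came from a 100 mM DMSO stock, starting at 200 µM, in twofold serial dilutions over 12 wells. Plates were incubated stationary at 37°C for 48 h. MIC was the lowest concentration with no bacterial growth.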

[2] = Potentiation of streptomycin-induced antibacterial activity against Francisella philomiragia ATCC 25015 assessed as MIC of streptomycin at 50 uM after 48 hrs (reference value: 4 ug/ml); type: functional; details: ATCC 25015, 48 h
How it was run: (§2)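 Inocula were 5 × 10^5 CFU/mL in CAMHB with 2% IsoVitaleX (F. philomiragia) or TSB-C (F. novicida). Adjuvant from a 100 mM DMSO stock was held at one fixed concentration; the control had no adjuvant. Antibiotic started at 2–2,048 µg/mL in twofold serial dilutions. Incubation was stationary at 37°C for 48 h. Antibiotic MIC was the lowest concentration with no growth, compared with and without adjuvant.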

[3] = Potentiation of gentamicin-induced antibacterial activity against Francisella philomiragia ATCC 25015 assessed as MIC of gentamicin at 50 uM after 48 hrs (reference value: 0.5 ug/ml); type: functional; details: ATCC 25015, 48 h; how it was run: as §2
[4] = Potentiation of azithromycin-induced antibacterial activity against Francisella philomiragia ATCC 25015 assessed as MIC of azithromycin at 50 uM after 48 hrs (reference value: 4 ug/ml); type: functional; details: ATCC 25015, 48 h; how it was run: as §2
[5] = microbe, parasite or virus in culture; type: functional; details: Francisella philomiragia, ATCC 25015, 48 h
[6] = Potentiation of colistin-induced antibacterial activity against Francisella philomiragia ATCC 25015 assessed as MIC of colistin at 50 uM after 48 hrs (reference value: 256 ug/ml); type: functional; details: ATCC 25015, 48 h; how it was run: as §2
[7] = Potentiation of FR900098-induced antibacterial activity against Francisella philomiragia ATCC 25015 assessed as reduction of FR900098 MIC at 50 uM after 48 hrs relative to control; type: functional; how it was run: as §2
[8] = Effect on growth of Francisella novicida U112 after 48 hrs; details: francisella tularensis subsp. novicida u112, 48 h; how it was run: as §1
[9] = Potentiation of gentamicin-induced antibacterial activity against Francisella novicida U112 assessed as MIC of gentamicin at 50 uM after 48 hrs (reference value: 1 ug/ml); type: functional, Francisella tularensis subsp. novicida U112; details: Francisella tularensis; how it was run: as §2
[10] = Potentiation of azithromycin-induced antibacterial activity against Francisella novicida U112 assessed as MIC of azithromycin at 50 uM after 48 hrs (reference value: 2 ug/ml); type: functional, Francisella tularensis subsp. novicida U112; details: Francisella tularensis; how it was run: as §2
[11] = microbe, parasite or virus in culture; type: functional, Francisella tularensis subsp. novicida U112; details: Francisella tularensis, 48 h
[12] = Effect on growth of Francisella philomiragia ATCC 25015 assessed as growth delay at 50 uM after 8 to 12 hrs by time kill assay
How it was run: (§3)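 F. philomiragia from 24 h CAMHB/2% IsoVitaleX cultures was inoculated to 5 × 10^5 CFU/mL, with compound or as an untreated control. Tubes were shaken at 37°C. Samples taken at 8, 12, 16, 20 and 24 h were serially diluted and plated on cysteine heart agar with 5% rabbit blood. Plates were incubated at 37°C for 24–36 h, and CFU were counted.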

[13] = Effect on growth of Francisella philomiragia ATCC 25015 at 50 uM after 16 hrs by time kill assay; how it was run: as §3
[14] = Potentiation of colistin-induced antibacterial activity against Francisella novicida U112 assessed as reduction of colistin MIC at 50 uM after 48 hrs relative to control; type: functional, Francisella tularensis subsp. novicida U112; how it was run: as §2
[15] = Potentiation of colistin-induced antibacterial activity against Francisella novicida U112 assessed as reduction of colistin MIC at 100 uM after 48 hrs; type: functional, Francisella tularensis subsp. novicida U112; how it was run: as §2
[16] = Potentiation of azithromycin-induced antibacterial activity against Francisella philomiragia ATCC 25015 assessed as reduction of azithromycin MIC at 50 uM after 48 hrs relative to control; type: functional; how it was run: as §2
[17] = test system: Francisella tularensis subsp. novicida U112; assay: Potentiation of azithromycin-induced antibacterial activity against Francisella novicida U112 assessed as reduction of azithromycin MIC at 50 uM after 48 hrs relative to control; type: functional; how it was run: as §2
[18] = Potentiation of colistin-induced antibacterial activity against Francisella philomiragia ATCC 25015 assessed as reduction of colistin MIC at 50 uM after 48 hrs relative to control; type: functional; how it was run: as §2
[19] = Potentiation of gentamicin-induced antibacterial activity against Francisella philomiragia ATCC 25015 assessed as reduction of gentamicin MIC at 50 uM after 48 hrs relative to control; type: functional; how it was run: as §2
[20] = Potentiation of streptomycin-induced antibacterial activity against Francisella philomiragia ATCC 25015 assessed as reduction of streptomycin MIC at 50 uM after 48 hrs relative to control; type: functional; how it was run: as §2

Compound | MIC [1] | MIC [2] | MIC [3] | MIC [4] | MIC [5] | MIC [6] | fold change (FC) [7] | MIC [8] | MIC [9] | MIC [10] | MIC [11] | Activity [12] | Activity [13] | fold change (FC) [14] | fold change (FC) [15] | fold change (FC) [16] | Activity [17] | fold change (FC) [18] | fold change (FC) [19] | fold change (FC) [20]
CCCCCc1ccc(C2=NCCO2)cc1 | 200 µM (≈ 43.5 µg/mL) | 8 µg/mL | 1 µg/mL | 2 µg/mL | < 64 µg/mL | 512 µg/mL | 16 |  |  |  |  |  |  |  |  |  |  |  |  | 
CCCCc1ccc(C(=O)NCCc2c[nH]c3ccccc23)cc1 | > 200 µM | 4 µg/mL | 0.25 µg/mL | 0.5 µg/mL | 1020 µg/mL (≈ 3.2 mM) | 8 µg/mL |  | > 200 µg/mL | 4 µg/mL | 1 µg/mL | 512 µg/mL (≈ 1.6 mM) | Toxic | Non-toxic | 2 | 16 |  |  |  |  | 
CCSC(=O)N1CCc2ccccc21 | > 200 µM | 4 µg/mL | 0.5 µg/mL | 0.5 µg/mL | 1020 µg/mL (≈ 4.94 mM) | 256 µg/mL |  | > 200 µg/mL | 4 µg/mL | 0.125 µg/mL | 1020 µg/mL (≈ 4.94 mM) |  |  |  |  | 8 | Active |  |  | 
CCCCc1ccc(C(=O)NCCCc2c[nH]c3ccccc23)cc1 | > 200 µM | 4 µg/mL | 0.25 µg/mL | 2 µg/mL |  | 64 µg/mL |  |  |  |  |  |  |  |  |  |  |  | 4 |  | 
Cc1cc2nc(N)[nH]c2cc1C | > 200 µM | 1 µg/mL | 0.125 µg/mL | 4 µg/mL | 1020 µg/mL (≈ 6.35 mM) | 32 µg/mL |  | > 200 µg/mL | 1 µg/mL | 2 µg/mL | 1020 µg/mL (≈ 6.35 mM) |  |  |  |  |  |  |  | 4 | 4
